{
  "source": "ChEMBL document CHEMBL1154891",
  "about": "“Cytotoxic acylphloroglucinol derivatives from the twigs of Garcinia cowa” (J Nat Prod, 2010)",
  "key": {"HT-29 [1]": {"test_system": "HT-29", "experiment": "Cytotoxicity against human HT-29 cells at 5 uM after 24 hrs by MTT assay", "type": "functional"}, "HCT-116": {"test_system": "HCT-116", "experiment": "Cytotoxicity against human HCT116 cells at 5 uM after 24 hrs by MTT assay", "type": "functional, cell-based"}, "HT-29 [2]": {"test_system": "HT-29", "experiment": "Cytotoxicity against human HT-29 cells after 24 hrs by MTT assay", "type": "functional, cell-based", "details": "HT-29, 24 h", "how_it_was_run": "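MTT read-out: 3 h at 37 °C, DMSO solubilization, A570 with 620 nm background. Viability relative to untreated control; IC50 derived. Cisplatin in saline run in parallel as positive control. Mean + SEM.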"}, "[3]": {"experiment": "Cytotoxicity against human CCD-18Co cells at 5 uM after 24 hrs by MTT assay", "type": "cell-based", "how_it_was_run": "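CCD-18Co colon fibroblasts grown in MEM with 10% FBS and HEPES at 37 °C, 5% CO2, seeded overnight at 7 × 10^3 cells/well. MTT added for 3 h at 37 °C, formazan dissolved in DMSO, A570 read with 620 nm background subtraction. Untreated = 100%. Triplicate, ≥3 independent experiments, mean + SEM.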"}, "[4]": {"experiment": "Cytotoxicity against human CCD-18Co cells at 5 uM after 24 hrs by MTT assay"}},
  "note": "The source made the active and inactive calls. No cut-off for these calls is given here.",
  "data": [
    {"smiles": "CC(C)=CC[C@@H]1C[C@@]23C[C@@H](CC=C(C)C)C(C)(C)[C@](CC=C(C)C)(C(=O)C(C(=O)c4ccc(O)c(O)c4)=C2OC1(C)C)C3=O", "values": [
      {"measurement": "Activity", "setting": "HT-29 [1]", "value": "Active"},
      {"measurement": "Activity", "setting": "HCT-116", "value": "Active"},
      {"measurement": "IC50", "setting": "HT-29 [2]", "value": 5.1, "unit": "µM"},
      {"measurement": "Activity", "setting": "[3]", "value": "Non-toxic"},
      {"measurement": "Activity", "setting": "[4]", "value": "Non-toxic"}
    ]},
    {"smiles": "CC(C)=CC[C@H]1C[C@@]23C[C@@H](CC=C(C)C)C(C)(C)[C@@](CC=C(C)C)(C(=O)C(C(=O)c4ccc(O)c(O)c4)=C2OC1(C)C)C3=O", "note": "[CAMBOGIN]", "values": [
      {"measurement": "Activity", "setting": "HT-29 [1]", "value": "Active"},
      {"measurement": "Activity", "setting": "HCT-116", "value": "Active"},
      {"measurement": "Activity", "setting": "[3]", "value": "Non-toxic"},
      {"measurement": "Activity", "setting": "[4]", "value": "Non-toxic"}
    ]},
    {"smiles": "CC(C)=CCC/C(C)=C/C[C@H]1CC(C)(C)OC2=CC(=O)[C@]3(CC=C(C)C)C(=O)[C@@]21CC[C@]3(C)CCC=C(C)C", "note": "[GARCICOWIN A]", "values": [
      {"measurement": "Activity", "setting": "[3]", "value": "Non-toxic"},
      {"measurement": "Activity", "setting": "[4]", "value": "Non-toxic"}
    ]},
    {"smiles": "CC(C)=CCC/C(C)=C/C[C@@H]1C[C@]2(CC=C(C)C)C(=O)[C@@](CC=C(C)C)(C(=O)C(C(=O)c3cccc(O)c3)=C2O)[C@@]1(C)CCC=C(C)C", "note": "[GARCICOWIN B]", "values": [
      {"measurement": "Activity", "setting": "[3]", "value": "Non-toxic"},
      {"measurement": "Activity", "setting": "[4]", "value": "Non-toxic"}
    ]},
    {"smiles": "C=C(C)[C@@H]1C[C@]23C[C@@H](CC=C(C)C)C(C)(C)[C@](CC=C(C)C)(C(=O)C(C(=O)c4ccc(O)c(O)c4)=C2O[C@H]1C=C(C)C)C3=O", "note": "[GARCICOWIN D]", "values": [
      {"measurement": "Activity", "setting": "HT-29 [1]", "value": 57.7, "unit": "%"},
      {"measurement": "Activity", "setting": "[3]", "value": "Non-toxic"},
      {"measurement": "Activity", "setting": "[4]", "value": "Non-toxic"}
    ]},
    {"smiles": "C=C(C)[C@@H]1C[C@]23C[C@H](CC=C(C)C)C(C)(C)[C@](CC=C(C)C)(C(=O)C(C(=O)c4ccc(O)c(O)c4)=C2O[C@H]1C=C(C)C)C3=O", "note": "[GARCINIALIPTONE B]", "values": [
      {"measurement": "Activity", "setting": "HT-29 [1]", "value": 73.8, "unit": "%"},
      {"measurement": "Activity", "setting": "[3]", "value": "Non-toxic"},
      {"measurement": "Activity", "setting": "[4]", "value": "Non-toxic"}
    ]},
    {"smiles": "CC(C)=CCC/C(C)=C/C[C@@H]1C[C@@]2(C/C=C(\\C)CCC=C(C)C)C(=O)[C@](CC=C(C)C)(C(=O)C(C(=O)c3ccc(O)c(O)c3)=C2O)C1(C)C", "note": "[GUTTIFERONE B]", "values": [
      {"measurement": "Activity", "setting": "HT-29 [1]", "value": "Active"},
      {"measurement": "Activity", "setting": "HCT-116", "value": "Active"},
      {"measurement": "Activity", "setting": "[3]", "value": "Non-toxic"},
      {"measurement": "Activity", "setting": "[4]", "value": "Non-toxic"}
    ]},
    {"smiles": "CC(C)=CCC/C(C)=C/C[C@@H]1C[C@]2(CC=C(C)C)C(=O)[C@@](CC=C(C)C)(C(=O)C(C(=O)c3ccc(O)c(O)c3)=C2O)C1(C)C", "note": "[OBLONGIFOLIN B]", "values": [
      {"measurement": "Activity", "setting": "HT-29 [1]", "value": "Active"},
      {"measurement": "Activity", "setting": "HCT-116", "value": "Active"},
      {"measurement": "Activity", "setting": "[3]", "value": "Non-toxic"},
      {"measurement": "Activity", "setting": "[4]", "value": "Non-toxic"}
    ]},
    {"smiles": "CC(C)=CCC/C(C)=C/C[C@@H]1C[C@]2(CC=C(C)C)C(=O)[C@@](CC=C(C)C)(C(=O)C(C(=O)c3ccc(O)c(O)c3)=C2O)[C@@]1(C)CCC=C(C)C", "note": "[OBLONGIFOLIN C]", "values": [
      {"measurement": "Activity", "setting": "HT-29 [1]", "value": "Active"},
      {"measurement": "Activity", "setting": "HCT-116", "value": "Active"},
      {"measurement": "Activity", "setting": "[3]", "value": "Non-toxic"},
      {"measurement": "Activity", "setting": "[4]", "value": "Non-toxic"}
    ]},
    {"smiles": "CC(C)=CCC/C(C)=C/C[C@H]1C[C@]2(C/C=C(\\C)CCC=C(C)C)C(=O)[C@@](CC=C(C)C)(C(=O)C(C(=O)c3ccc(O)c(O)c3)=C2O)C1(C)C", "note": "[OBLONGIFOLIN D]", "values": [
      {"measurement": "Activity", "setting": "HT-29 [1]", "value": "inactive"},
      {"measurement": "Activity", "setting": "HCT-116", "value": "inactive"},
      {"measurement": "Activity", "setting": "[3]", "value": "Non-toxic"},
      {"measurement": "Activity", "setting": "[4]", "value": "Non-toxic"}
    ]}
  ]
}
